The target in assay [1] is T1, Amyloid-beta precursor protein (Homo sapiens, UniProt P05067). Nature of the assay: Inhibition of amyloid beta (1 to 42) (unknown origin) assessed as fibril formation at 10 uM incubated with agitation for 1 min every hr measured over 80 hrs by thioflavin-T assay relative to control. Details: scale not given: the % may be the effect or the level left.
The target of assay [2] is T1, Amyloid-beta precursor protein. Nature of the assay: Inhibition of amyloid beta (1 to 42) fibrillization (unknown origin) at 12.5 to 25 uM incubated with agitation for 1 min every hr measured over 80 hrs by transmission electron microscopy. An outline of the steps:
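End-point Aβ(1–42) products after 80 h ThT incubation (50 µM peptide, 37 °C) with 12.5 or 25 µM compound were applied to Formvar carbon-coated copper grids for 5 min. Grids were water-washed and stained with 2% uranyl acetate. Imaging was by TEM at 120 kV.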

Assay [3] shares this target. Nature of the assay: Disaggregation of amyloid beta (1 to 42 residues) (unknown origin) preformed fibrils incubated with agitation for 1 min every hr measured over 80 hrs by thioflavin-T assay. An outline of the steps:
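Preformed Aβ(1–42) fibrils (25 μM; peptide in DMSO diluted into 20 mM PB pH 7.4, shaken at least 4 days) mixed with compound at 0–100 μM and 5 μM ThT. Incubated at 37 °C with 1 min agitation hourly. Fluorescence read at ex 442/em 485 nm, buffer background subtracted. Final signal normalized to fibrils alone; triplicate; IC50 fitted to Y=100/(1+10^(X−LogIC50)).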

Assay [4] deals with SH-SY5Y. Nature of the assay: Neuroprotective activity against amyloid beta (1 to 42 residues) induced cytotoxicity in human SH-SY5Y cells assessed as protection against amyloid beta (1 to 42 residues) induced decrease in cell viability at 25 uM after 24 hrs by LDH assay relative to control. The format is functional. An outline of the steps:
(§1)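 SH-SY5Y cells (DMEM/F12, 5% FBS, 37 °C, 5% CO2) were seeded at 10,000 cells/well for 24 h, then switched to serum-free medium. Cells received 10 µL end-point Aβ(1–42) ThT-assay product (peptide co-incubated with compound) for 24 h. Cleared medium was incubated with LDH substrate 30 min at room temperature, dark, and read at 490 nm. Cell-free background was subtracted; 2% Triton X-100 lysis set 100% cytotoxicity. Triplicate.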

For assay [5], the target named is T1, Amyloid-beta precursor protein. Nature of the assay: Disaggregation of amyloid beta (1 to 42 residues) (unknown origin) preformed fibrils up to 100 uM measured immediately by Western blot analysis. In outline: (§2)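 Preformed Aβ(1–42) fibrils incubated with compound at 0, 25, 50 or 100 μM for 0 or 14 days. Samples (20 μL plus SDS sample buffer) run on native 13% Tris-tricine gel without SDS, transferred to nitrocellulose at 250 mA for 75 min at 4 °C, blocked in 5% milk, probed with 4G8 and 6E10 plus anti-mouse IgG, ECL detection.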
A general note: A western blot detects proteins with antibodies after separation by electrophoresis.

Assay [6] concerns Caenorhabditis elegans. Nature of the assay: Protection against amyloid beta aggregation-induced paralysis in Caenorhabditis elegans CL4176 assessed as survival rate of worms at 40 uL pretreated with compound at 16 degC for 20 hrs followed by raising temperature to 25 degC and measured at 26 hrs relative to control. The format is functional. In outline: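 About 130 eggs of transgenic C. elegans CL4176 (muscle myo-3p::Aβ(1–42)) were grown at 16 °C on NGM plates with E. coli OP50. Plates were pretreated with 40 µL of a 6.27 mM compound solution; nematode growth medium served as buffer control. Temperature was raised to 25 °C at L4. Unparalysed worms (~100–130 per condition) were counted every 2 h. Five trials.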

The subject of assay [7] is SH-SY5Y. Nature of the assay: Neuroprotective activity against preformed amyloid beta (1 to 42 residues) fibril induced cytotoxicity in human SH-SY5Y cells assessed as protection against amyloid beta (1 to 42 residues) induced cell viability at 100 uM after 24 hrs by LDH assay (reference value: 17%). The class given is functional. An outline of the steps: (§3)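 Preformed fibrils: 0.1 mg Aβ(1–42) in 6 µL DMSO was diluted into 880 µL 20 mM PB pH 7.4 and shaken ≥4 days. Fibrils were then held with 0, 25, 50 or 100 µM compound. SH-SY5Y cells in serum-free medium received 10 µL sample for 24 h. LDH release was read at 490 nm, background-subtracted, and normalized to 2% Triton X-100 lysis as 100%.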

Assay [8] concerns SH-SY5Y. Nature of the assay: Neuroprotective activity against amyloid beta (1 to 42 residues) induced cytotoxicity in human SH-SY5Y cells assessed as protection against amyloid beta (1 to 42 residues) induced decrease in cell viability after 24 hrs by LDH assay. The format is functional, cell-based. An outline of the steps:
as §1

Assay [9] has as its target T1, Amyloid-beta precursor protein. Nature of the assay: Inhibition of amyloid beta (1 to 42) (unknown origin) assessed as fibril formation at 3.1 uM incubated with agitation for 1 min every hr measured over 80 hrs by thioflavin-T assay relative to control. More on the design: scale not given: the % may be the effect or the level left. An outline of the steps:
(§4)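 Synthetic Aβ(1–42) taken up in DMSO, diluted to 50 μM in 20 mM PB pH 7.4 (final DMSO 1.5%) with 5 μM ThT, compound 0.01–100 μM. Incubated at 37 °C with 1 min agitation hourly for 80 h. ThT read at ex 442/em 485 nm. The 80 h signal, buffer-subtracted, normalized to Aβ alone. Independent triplicates, SEM; IC50 fitted to Y=100/(1+10^(X−LogIC50)).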

The target is the same in assay [10]. Nature of the assay: Inhibition of amyloid beta (1 to 42) fibrillization (unknown origin) incubated with agitation for 1 min every hr measured over 80 hrs by thioflavin-T assay.
The subject of assay [11] is SH-SY5Y. Nature of the assay: Neuroprotective activity against amyloid beta (1 to 42 residues) induced cytotoxicity in human SH-SY5Y cells assessed as protection against amyloid beta (1 to 42 residues) induced decrease in cell viability at 0.01 uM after 24 hrs by LDH assay relative to control. The class given is functional. An outline of the steps: as §1
In assay [12] the test system is Caenorhabditis elegans. Nature of the assay: Protection against amyloid beta aggregation-induced paralysis in Caenorhabditis elegans CL4176 assessed as median survival time of worms at 40 uL pretreated with compound at 16 degC for 20 hrs followed by raising temperature to 25 degC (reference value: 42.2 hrs). The class given is functional.
The target of assay [13] is T1, Amyloid-beta precursor protein. Nature of the assay: Disaggregation of amyloid beta (1 to 42 residues) (unknown origin) preformed fibrils at 100 uM measured immediately by transmission electron microscopy. In outline:
(§5)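 Aβ(1–42) made by Fmoc solid-phase synthesis and HPLC-purified. Fibrils preformed by dissolving 0.1 mg peptide in DMSO, diluting in 20 mM PB pH 7.4, and shaking for at least 4 days. Fibrils mixed with compound (100 μM), sampled at time 0 or after 14 days, placed on carbon-coated grids, stained with 2% uranyl acetate and imaged by TEM at 120 kV.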

For assay [14] the target is unchanged. Nature of the assay: Inhibition of amyloid beta (1 to 42) (unknown origin) assessed as fibril formation at 25 uM incubated with agitation for 1 min every hr measured over 80 hrs by thioflavin-T assay relative to control. More on the design: scale not given: the % may be the effect or the level left. In outline: as §4
The target is the same in assay [15]. Nature of the assay: Disaggregation of amyloid beta (1 to 42 residues) (unknown origin) preformed fibrils up to 100 uM measured on day 14 by Western blot analysis. An outline of the steps: as §2
The target is the same in assay [16]. Nature of the assay: Inhibition of amyloid beta (1 to 42) (unknown origin) assessed as fibril formation up to 100 uM incubated with agitation for 1 min every hr measured over 80 hrs by thioflavin-T assay. In outline:
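Synthetic Aβ(1–42) was dissolved in DMSO and diluted to 50 µM in 20 mM phosphate buffer, pH 7.4 (1.5% final DMSO), with 5 µM ThT. Compound was added at 0.01–100 µM and samples were held at 37 °C, agitated 1 min hourly. Fluorescence (ex 442, em 485 nm) was read over 80 h. Background-subtracted 80 h signal was normalized to Aβ alone and fit to Y=100/(1+10^(X−LogIC50)). Triplicate, SEM.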

Assay [17] concerns SH-SY5Y. Nature of the assay: Neuroprotective activity against preformed amyloid beta (1 to 42 residues) fibril induced cytotoxicity in human SH-SY5Y cells assessed as protection against amyloid beta (1 to 42 residues) induced cell viability at 50 uM after 24 hrs by LDH assay (reference value: 17%). The class given is functional. An outline of the steps:
as §3

For assay [18], the target named is T1, Amyloid-beta precursor protein. Nature of the assay: Disaggregation of amyloid beta (1 to 42 residues) (unknown origin) preformed fibrils at 100 uM measured on day 14 by transmission electron microscopy. In outline: as §5
Assay [19] shares this target. Nature of the assay: Inhibition of amyloid beta (1 to 42) (unknown origin) assessed as fibril formation at 100 uM incubated with agitation for 1 min every hr measured over 80 hrs by thioflavin-T assay relative to control. More on the design: scale not given: the % may be the effect or the level left. An outline of the steps: as §4
Assay [20] deals with SH-SY5Y. Nature of the assay: Neuroprotective activity against preformed amyloid beta (1 to 42 residues) fibril induced cytotoxicity in human SH-SY5Y cells assessed as protection against amyloid beta (1 to 42 residues) induced decrease in cell viability at 25 uM after 24 hrs by LDH assay. The format is functional, cell-based. An outline of the steps: as §3

The source made the active and inactive calls. The calls are words filed in the database; no cut-off is given here.

Here are results for 18 compounds from ChEMBL document CHEMBL4265933, “Rationally designed divalent caffeic amides inhibit amyloid-β fibrillization, induce fibril dissociation, and ameliorate cytotoxicity” (Eur J Med Chem, 2018).

What is called IC50 is the point on the concentration scale where inhibition reaches its midpoint.

T1 sequence (P05067 whole entry): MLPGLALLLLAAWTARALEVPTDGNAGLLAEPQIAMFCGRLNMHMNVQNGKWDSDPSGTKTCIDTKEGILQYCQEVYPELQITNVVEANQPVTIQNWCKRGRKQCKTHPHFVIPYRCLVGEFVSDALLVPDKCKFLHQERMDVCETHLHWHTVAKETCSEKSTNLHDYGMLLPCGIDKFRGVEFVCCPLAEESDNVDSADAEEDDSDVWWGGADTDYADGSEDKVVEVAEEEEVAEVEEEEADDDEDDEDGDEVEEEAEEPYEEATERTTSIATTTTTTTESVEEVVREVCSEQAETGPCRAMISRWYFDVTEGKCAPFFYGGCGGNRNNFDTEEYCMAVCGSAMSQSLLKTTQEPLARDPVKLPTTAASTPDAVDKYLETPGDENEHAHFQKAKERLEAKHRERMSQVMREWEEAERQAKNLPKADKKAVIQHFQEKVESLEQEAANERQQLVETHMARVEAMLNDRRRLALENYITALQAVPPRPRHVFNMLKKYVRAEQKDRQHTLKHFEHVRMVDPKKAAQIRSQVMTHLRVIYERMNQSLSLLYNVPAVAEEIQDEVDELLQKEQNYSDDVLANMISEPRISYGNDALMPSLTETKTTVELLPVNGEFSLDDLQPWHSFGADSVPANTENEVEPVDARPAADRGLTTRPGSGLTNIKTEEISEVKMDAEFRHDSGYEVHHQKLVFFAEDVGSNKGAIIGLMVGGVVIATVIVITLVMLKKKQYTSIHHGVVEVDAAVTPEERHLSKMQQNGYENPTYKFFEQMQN

Consider `C#CCCCNC(=O)/C=C/c1ccc(O)c(O)c1`, for which the Activity in [1] came to 135%.
As for `O=C(/C=C/c1ccc(O)c(O)c1)NCCOCCOCCOCCOCCNC(=O)/C=C/c1ccc(O)c(O)c1`, in assay [1], the Activity came out at 61.8%. In addition, in assay [2], the inhibition entry is “inactive”.
Turning to `O=C(/C=C/c1ccc(O)c(O)c1)NCCOCCOCCOCCNC(=O)/C=C/c1ccc(O)c(O)c1`, the Activity in assay [1] is 79.4%. Also, the inhibition result in assay [2] was “inactive”.
`O=C(/C=C/c1ccc(O)c(O)c1)CC(=O)/C=C/c1ccc(O)c(O)c1`: the Activity in assay [1] was 11.5%.
Turning to `O=C(/C=C/c1ccc(O)c(O)c1)NCCOCCOCCOCCOCCOCCNC(=O)/C=C/c1ccc(O)c(O)c1`, the Activity in assay [1] came to 67.6%. Also, the inhibition entry in assay [2] is “inactive”.
Take `O=C(/C=C/c1ccc(O)c(O)c1)NCCCNC(=O)/C=C/c1ccc(O)c(O)c1`: the Activity result was “Dose-dependent effect” in [3]; 34% in the assay with SH-SY5Y [4]; 9% in the assay with SH-SY5Y [7]; “Dose-dependent effect” in the assay on SH-SY5Y [8]; 60% in assay [9]; 52.9% in assay [1]. The Activity in the assay with SH-SY5Y [11] turned out to be 19%; in [14] it was 8%; in the assay on SH-SY5Y [17] it was 12%; in assay [19], 1%. Further, the values for the IC50 in [3] and in [10] were 4.2 µM and 4.9 µM, respectively. For the same compound, the result (in assay [5]; in [13]; with SH-SY5Y [20]) was inactive. For the same compound, the “fold change (FC)” value in the assay on Caenorhabditis elegans [6] is reported as 2.5. In addition, the inhibition entry in [10] was “Dose-dependent effect”. Also, in the assay with Caenorhabditis elegans [12], the MST amounted to 27.3 h. Further, the result in assay [15] and in assay [18] was Active. For the same compound, the inhibition entry in assay [16] and in [2] was “Active” each time.
Regarding `O=C(/C=C/c1ccc(O)c(O)c1)O[C@H](Cc1ccc(O)c(O)c1)C(=O)O`, in [1], the Activity stood at 79.1%.
The same measure, in the same setting: then `C#CCCCCNC(=O)/C=C/c1ccc(O)c(O)c1`, with 67.6%.
With `C#CCNC(=O)/C=C/c1ccc(O)c(O)c1`, in [1], the Activity came to 79.4%.
Same read-out and setting: then `O=C(/C=C/c1ccc(O)c(O)c1)NCc1cn(Cc2ccc(-c3ccc(Cn4cc(CNC(=O)/C=C/c5ccc(O)c(O)c5)nn4)cc3)cc2)nn1`, with 88.2%.
As for `O=C(/C=C/c1ccc(O)c(O)c1)O[C@H](Cc1ccc(O)c(O)c1)C(=O)NCc1cn(Cc2ccc(-c3ccc(Cn4cc(CNC(=O)[C@@H](Cc5ccc(O)c(O)c5)OC(=O)/C=C/c5ccc(O)c(O)c5)nn4)cc3)cc2)nn1`, the Activity in assay [1] came to 65.1%.
Take `O=C(O)/C=C/c1ccc(O)c(O)c1` [CAFFEIC ACID]: the Activity with SH-SY5Y [4] is 20%; in the assay on SH-SY5Y [8], “Dose-dependent effect”; in assay [1], 91.2%; with SH-SY5Y [11] it was 5%. In [10], this compound showed an IC50 of 15.6 µM. The inhibition entry in assay [10] was “Dose-dependent effect”. The MST with Caenorhabditis elegans [12] came out at 26.3 h. In assay [2], the inhibition entry was “Active”.
As to `COc1cc(/C=C/C(=O)CC(=O)/C=C/c2ccc(O)c(OC)c2)ccc1O` [CURCUMIN], the figures for the Activity with SH-SY5Y [4] and in the assay on SH-SY5Y [8] were 20% and “Dose-dependent effect”, respectively. The inhibition result in [10] was “Dose-dependent effect”. The outcome with SH-SY5Y [11] was inactive. In addition, the MST in the assay on Caenorhabditis elegans [12] worked out at 25.7 h. Moreover, the inhibition entry in assay [2] was “Active”.
Take `O=C(/C=C/c1ccc(O)c(O)c1)NCCOCCOCCNC(=O)/C=C/c1ccc(O)c(O)c1`: the Activity in assay [1] worked out at 64.7%. The inhibition result in assay [2] is “inactive”.
`C#CCNC(=O)[C@@H](Cc1ccc(O)c(O)c1)OC(=O)/C=C/c1ccc(O)c(O)c1`: in assay [1], the Activity turned out to be 107%.
Still for that read-out and setting: then `O=C(/C=C/c1ccc(O)c(O)c1)NCCCCc1cn(Cc2ccc(-c3ccc(Cn4cc(CCCCNC(=O)/C=C/c5ccc(O)c(O)c5)nn4)cc3)cc2)nn1`, with 61.8%; and `O=C(/C=C/c1ccc(O)c(O)c1)NCc1cn(Cc2ccc(Cn3cc(CNC(=O)/C=C/c4ccc(O)c(O)c4)nn3)cc2)nn1`, with 76.5%.
Same read-out and setting: in the case of `O=C(/C=C/c1ccc(O)c(O)c1)NCCCc1cn(Cc2ccc(-c3ccc(Cn4cc(CCCNC(=O)/C=C/c5ccc(O)c(O)c5)nn4)cc3)cc2)nn1` it was 112%.
